These results are taken from PubChem BioAssay.

Test [1] in a line: hit retest on RPL19A-GFP reporter strain – cell-based, S. cerevisiae, flow cytometry, cherry picks, mother/daughter gates, confirmation (AID 2270;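 active = GFP response below 50% of the DMSO control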). To be noted: 3 h, at 10 µM, stronger effect = lower value, 100 = same GFP as DMSO wells.
The nature of test [2]: yeast TOR pathway reporter LAP4-GFP change – cell-based, cherry picks, flow cytometry, mother/daughter gates, confirmation (AID 2271;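 active = GFP response above 150% of the DMSO control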;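 also: ratio of sample to DMSO plate mean so 100% equals DMSO level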). Conditions: S. cerevisiae LAP4-GFP strain, 3 h, at 10 µM, stronger effect = higher value, 100 means same as DMSO control. Put shortly:
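System: GFP-fusion yeast strain | Input: Yeast cells seeded at OD600 of 0.2 | Technique: HT flow cytometry, GFP fluorescence channel | Read-out: % GFP response vs DMSO | Dosing: Single test-compound dose, 10 µM final | Controls: Positive rapamycin (400 ng/mL), negative DMSO | Times: 3 h treatment at 30 °C with rotation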
A general note: A flow cytometer gives signals particle by particle.

A short description of test [3]: TOR pathway reporter MEP2-GFP, retest of hits – S. cerevisiae, flow cytometry GFP, cherry picks, confirmation (AID 2272;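 active = GFP response above 150% of the DMSO control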;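 also: ratio of well signal to plate DMSO mean so 100% equals DMSO level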). Conditions: S. cerevisiae MEP2-GFP strain, 3 h, at 10 µM, stronger effect = higher value.
The nature of test [4]: yeast AGP1-GFP fluorescence change, single-dose – cell-based, flow cytometry, S. cerevisiae, cherry picks, confirmation (AID 2273).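 Also: median GFP channel fluorescence over the whole cell population gate.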 Conditions: S. cerevisiae AGP1-GFP strain, 3 h, at 10 µM.
Test [5] in a line: TOR pathway CIT2 reporter hit retest – S. cerevisiae, GFP fusion, cherry picks, mother/daughter gates, confirmation (AID 2274). To be noted: S. cerevisiae CIT2-GFP strain, flow cytometry, 3 h, at 10 µM, stronger effect = higher value.
Where [6] appears, read: measured here: daughter cell gate.
The mark [7] stands for this setting: measured here: mother cell gate.
Setting [8] is: measured here: daughter cell gate response.
The mark [9] stands for this setting: measured here: mother cell gate response.

SMILES strings stand for the structures. Activity calls are given as the source filed them.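 The calls were made as follows, unless noted: active = GFP response above 150% of the DMSO level; inconclusive = fewer than 70 events counted for a yeast strain; inactive = the rest.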

`COc1cc(NC(=O)c2cc3ccccc3o2)ccc1NC(=O)c1ccco1`: the GFP response vs DMSO in test [1] was 99% (inactive); in test [1] (setting [6]) it was 97.9%; in test [1] (setting [7]), 98.9%; in test [3], 102% (inactive). Moreover, the GFP response relative to DMSO in test [2] is 96.7% (inactive); in test [2] (setting [8]), 97.6%; in test [2] (setting [9]), 96.1%. Also, the GFP response, % of DMSO was 94.1% (inactive) in test [4], 104% (inactive) in test [5], 105% in test [5] (setting [6]) and 103% in test [5] (setting [7]).
With `COc1ccc(C(=O)Nc2cccc(C)c2)cc1`, the GFP response vs DMSO in test [1] was 98.2% (inactive); in test [1] (setting [6]), 99.3%; in test [1] (setting [7]), 96.9%; in test [3], 108% (inactive). The values for the GFP response relative to DMSO in test [2], in test [2] (setting [8]) and in test [2] (setting [9]) were 109% (inactive), 108% and 107%, respectively. The GFP response, % of DMSO in test [4] was 101% (inactive); in test [5], 111% (inactive); in test [5] (setting [6]), 108%; in test [5] (setting [7]), 108%.
As for `Cn1nnnc1N=N/C(=N/Nc1ccccc1)c1ccccc1`, the GFP response vs DMSO in test [1] is 97.6% (inactive); in test [1] (setting [6]) it was 96.1%; in test [1] (setting [7]) it was 97.3%; in test [3] it was 94.7% (inactive). The GFP response relative to DMSO is 110% (inactive) in test [2], 107% in test [2] (setting [8]) and 115% in test [2] (setting [9]). Further, the GFP response, % of DMSO was 89.5% (inactive) in test [4], 87.2% (inactive) in test [5], 88.4% in test [5] (setting [6]) and 85.8% in test [5] (setting [7]).
For `CCOC(=O)c1csc(Nc2nc3ccc(F)cc3s2)n1`, the GFP response vs DMSO in test [1] was 94.6% (inactive); in test [1] (setting [6]), 95.2%; in test [1] (setting [7]) it was 94.2%; in test [3] it was 99% (inactive). In addition, the GFP response relative to DMSO is 103% (inactive) in test [2], 102% in test [2] (setting [8]) and 104% in test [2] (setting [9]). The GFP response, % of DMSO in test [4] is 93.4% (inactive); in test [5], 95.9% (inactive); in test [5] (setting [6]) it was 97.4%; in test [5] (setting [7]), 95.6%.
With `Cc1cccn2c(=O)c(/C=C(\C#N)C(=O)NCc3ccco3)c(N3CCCCCC3)nc12`, the GFP response vs DMSO was 97% (inactive) in test [1], 97.3% in test [1] (setting [6]), 97.2% in test [1] (setting [7]) and 97.8% (inactive) in test [3]. For the same compound, the GFP response relative to DMSO is 96.2% (inactive) in test [2], 95.6% in test [2] (setting [8]) and 98.3% in test [2] (setting [9]). Besides, the GFP response, % of DMSO is 95.4% (inactive) in test [4], 90% (inactive) in test [5], 89.9% in test [5] (setting [6]) and 86.9% in test [5] (setting [7]).
For the compound `O=S(=O)(c1ccccc1)c1ccc(C(F)(F)F)cn1`, the GFP response vs DMSO is 97.6% (inactive) in test [1], 98.3% in test [1] (setting [6]), 97.8% in test [1] (setting [7]) and 101% (inactive) in test [3]. Also, the values for the GFP response relative to DMSO in test [2], in test [2] (setting [8]) and in test [2] (setting [9]) were 96.1% (inactive), 95.1% and 95.1%, respectively. The GFP response, % of DMSO is 101% (inactive) in test [4], 95.9% (inactive) in test [5], 96.8% in test [5] (setting [6]) and 95.7% in test [5] (setting [7]).
Consider `COC(=O)c1cc(S(=O)(=O)Nc2nn(C)c3ccccc23)oc1C`, for which the GFP response vs DMSO in test [1] is 97.2% (inactive); in test [1] (setting [6]), 98.1%; in test [1] (setting [7]), 97.1%; in test [3], 100% (inactive). For the same compound, the GFP response relative to DMSO is 96.7% (inactive) in test [2], 97.6% in test [2] (setting [8]) and 94% in test [2] (setting [9]). Moreover, the GFP response, % of DMSO in test [4] is 95% (inactive); in test [5] it was 99.7% (inactive); in test [5] (setting [6]), 101%; in test [5] (setting [7]), 99.7%.
As to `CCCCCCc1cc2cc(-c3nnc(-c4ccccc4OC)o3)c(=O)oc2cc1O`, the GFP response vs DMSO was 98.7% (inactive) in test [1], 99.3% in test [1] (setting [6]), 98.4% in test [1] (setting [7]) and 106% (inactive) in test [3]. Moreover, the GFP response relative to DMSO in test [2] was 111% (inactive); in test [2] (setting [8]), 105%; in test [2] (setting [9]), 111%. The GFP response, % of DMSO in test [4] was 99.1% (inactive); in test [5], 100% (inactive); in test [5] (setting [6]), 101%; in test [5] (setting [7]) it was 98.2%.
In the case of `CCOc1ccccc1N1CCN(C(=O)c2cccc(-c3ccc(O)cc3)c2)CC1`, the GFP response vs DMSO in test [1] was 97% (inactive); in test [1] (setting [6]), 96.7%; in test [1] (setting [7]), 97.3%; in test [3], 102% (inactive). Also, the GFP response relative to DMSO in test [2] was 98.7% (inactive); in test [2] (setting [8]) it was 95.6%; in test [2] (setting [9]), 102%. Further, the GFP response, % of DMSO in test [4] was 92.4% (inactive); in test [5], 96.5% (inactive); in test [5] (setting [6]), 94.8%; in test [5] (setting [7]), 94.4%.
Take `Cc1noc2ncnc(Sc3c(Cl)cccc3Cl)c12`: the GFP response vs DMSO in test [1] was 101% (inactive); in test [1] (setting [6]) it was 102%; in test [1] (setting [7]) it was 99.8%; in test [3], 100% (inactive). Besides, the figures for the GFP response relative to DMSO in test [2], in test [2] (setting [8]) and in test [2] (setting [9]) were 94.1% (inactive), 94.4% and 94%, respectively. Further, the GFP response, % of DMSO was 88.6% (inactive) in test [4], 105% (inactive) in test [5], 105% in test [5] (setting [6]) and 104% in test [5] (setting [7]).
On to `COc1ccccc1C(=O)NNC(=S)NC(=O)c1cccs1`, for which the GFP response vs DMSO in test [1] was 116% (inactive); in test [1] (setting [6]), 126%; in test [1] (setting [7]), 107%; in test [3], 128% (inactive). Further, the results for the GFP response relative to DMSO in test [2], in test [2] (setting [8]) and in test [2] (setting [9]) were 225% (active), 181% and 202%, respectively. Besides, the GFP response, % of DMSO is 89.6% (inactive) in test [4], 121% (inactive) in test [5], 124% in test [5] (setting [6]) and 108% in test [5] (setting [7]).
Regarding `O=C1c2cccc3cccc(c23)C(=O)N1c1ccncc1`, the GFP response vs DMSO is 96.4% (inactive) in test [1], 97% in test [1] (setting [6]), 98.8% in test [1] (setting [7]) and 97.5% (inactive) in test [3]. Further, the GFP response relative to DMSO in test [2] is 84.9% (inactive); in test [2] (setting [8]), 85%; in test [2] (setting [9]), 84.7%. Besides, the GFP response, % of DMSO was 103% (inactive) in test [4], 105% (inactive) in test [5], 106% in test [5] (setting [6]) and 106% in test [5] (setting [7]).
In the case of `Cc1cc(NCCCn2ccnc2)n2ncc(-c3ccccc3)c2n1`, the GFP response vs DMSO in test [1] is 96.6% (inactive); in test [1] (setting [6]) it was 99.1%; in test [1] (setting [7]) it was 96.7%; in test [3], 99% (inactive). In addition, the GFP response relative to DMSO in test [2] is 95.7% (inactive); in test [2] (setting [8]) it was 94.2%; in test [2] (setting [9]), 96.2%. In addition, the GFP response, % of DMSO is 104% (inactive) in test [4], 100% (inactive) in test [5], 101% in test [5] (setting [6]) and 101% in test [5] (setting [7]).
For `COc1ccc(N2CCN(C(=O)c3ccc(OCC4CCCO4)cc3)CC2)cc1` (configuration not stated), the GFP response vs DMSO is 99.2% (inactive) in test [1], 98.8% in test [1] (setting [6]), 98.3% in test [1] (setting [7]) and 99% (inactive) in test [3]. The values for the GFP response relative to DMSO in test [2], in test [2] (setting [8]) and in test [2] (setting [9]) were 99.5% (inactive), 101% and 98.4%, respectively. The GFP response, % of DMSO in test [4] is 99.8% (inactive); in test [5], 100% (inactive); in test [5] (setting [6]) it was 101%; in test [5] (setting [7]), 99.3%.
For `COc1ccc(CC(=O)NCc2ccccn2)cc1OC`, the GFP response vs DMSO in test [1] is 97.6% (inactive); in test [1] (setting [6]), 97.8%; in test [1] (setting [7]) it was 98%; in test [3], 100% (inactive). For the same compound, the GFP response relative to DMSO is 93.8% (inactive) in test [2], 95.6% in test [2] (setting [8]) and 96.2% in test [2] (setting [9]). In addition, the GFP response, % of DMSO in test [4] was 100% (inactive); in test [5], 97.8% (inactive); in test [5] (setting [6]), 96.5%; in test [5] (setting [7]), 95.5%.
For the compound `O=C(Nc1cccnc1)c1ccc(-c2ccc(Cl)cc2)o1`, the GFP response vs DMSO in test [1] is 97.2% (inactive); in test [1] (setting [6]), 93.9%; in test [1] (setting [7]), 97.7%; in test [3] it was 97.8% (inactive). In addition, the GFP response relative to DMSO in test [2] was 101% (inactive); in test [2] (setting [8]) it was 100%; in test [2] (setting [9]) it was 103%. Moreover, the GFP response, % of DMSO in test [4] is 94.1% (inactive); in test [5], 100% (inactive); in test [5] (setting [6]), 98.1%; in test [5] (setting [7]) it was 99.8%.
As for `CC(=O)Nc1ccc(NC(=O)c2nc(S(=O)(=O)Cc3cccc(C)c3)ncc2Cl)cc1`, the GFP response vs DMSO is 102% (inactive) in test [1], 99.5% in test [1] (setting [6]), 103% in test [1] (setting [7]) and 100% (inactive) in test [3]. Besides, the GFP response relative to DMSO in test [2] is 93.8% (inactive); in test [2] (setting [8]), 97.2%; in test [2] (setting [9]), 95.2%. Also, the GFP response, % of DMSO in test [4] was 97.4% (inactive); in test [5] it was 104% (inactive); in test [5] (setting [6]) it was 103%; in test [5] (setting [7]), 105%.
